ChEMBL document CHEMBL4359830, “Discovery and structure-activity relationship of novel diphenylthiazole derivatives as BTK inhibitor with potent activity against B cell lymphoma cell lines” (Eur J Med Chem, 2019)

Key:
Raji [1] = assay: Antiproliferative activity against human Raji cells at 40 uM measured after 72 hrs by CCK-8 assay relative to control; assay type: functional; details: Homo sapiens, Raji, 72 h
How it was run: (§1)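 Ramos or Raji cells in RPMI-1640 with 10% FBS and 1% penicillin-streptomycin at 37 °C, 5% CO2. Seeded at 2000–3000 cells/well one day before compound addition. Exposure 72 h, then CCK-8 with absorbance at 450 nm. […] Single-point inhibition at 40 µM reported as mean ± standard deviation.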

Ramos [2] = assay: Antiproliferative activity against human Ramos cells at 40 uM measured after 72 hrs by CCK-8 assay relative to control; assay type: functional; details: Homo sapiens, Ramos, 72 h; how it was run: as §1
Raji [3] = assay: Antiproliferative activity against human Raji cells measured after 72 hrs by CCK-8 assay; assay type: functional, cell-based; how it was run: as §1
[4] = molecular target: Tyrosine-protein kinase BTK (Homo sapiens, UniProt Q06187); assay: Inhibition of human recombinant full length N-terminal His tagged BTK expressed in baculovirus infected Sf9 cells using poly (Glu,Tyr) 4:1 as substrate measured after 60 mins in presence of ATP by ADP-Glo kinase assay
Sequence of Tyrosine-protein kinase BTK (Q06187 whole entry): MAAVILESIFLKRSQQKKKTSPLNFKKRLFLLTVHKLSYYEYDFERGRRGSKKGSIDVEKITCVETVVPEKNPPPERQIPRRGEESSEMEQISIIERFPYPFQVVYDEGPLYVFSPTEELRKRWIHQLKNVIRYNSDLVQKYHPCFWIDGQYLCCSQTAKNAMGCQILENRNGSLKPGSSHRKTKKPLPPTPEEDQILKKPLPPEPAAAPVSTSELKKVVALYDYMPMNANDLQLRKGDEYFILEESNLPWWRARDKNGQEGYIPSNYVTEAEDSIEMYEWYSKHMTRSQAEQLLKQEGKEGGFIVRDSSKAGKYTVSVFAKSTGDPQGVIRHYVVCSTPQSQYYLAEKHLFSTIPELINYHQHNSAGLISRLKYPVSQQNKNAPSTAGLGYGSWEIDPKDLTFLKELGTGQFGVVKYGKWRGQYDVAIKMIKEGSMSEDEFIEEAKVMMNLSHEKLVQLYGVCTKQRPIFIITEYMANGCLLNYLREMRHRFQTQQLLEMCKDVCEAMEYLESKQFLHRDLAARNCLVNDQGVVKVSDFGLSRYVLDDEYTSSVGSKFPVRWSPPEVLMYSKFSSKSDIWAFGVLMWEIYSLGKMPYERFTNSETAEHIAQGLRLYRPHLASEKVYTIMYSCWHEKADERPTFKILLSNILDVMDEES

Ramos [5] = assay: Antiproliferative activity against human Ramos cells measured after 72 hrs by CCK-8 assay; assay type: functional, cell-based; how it was run: as §1

| SMILES | inhibition at 40 µM (Raji [1]) [%] | inhibition at 40 µM (Ramos [2]) [%] | IC50 (Raji [3]) [µM] | IC50 [4] [µM] | IC50 (Ramos [5]) [µM] |
| --- | --- | --- | --- | --- | --- |
| CCOC(=O)c1sc(-c2cccc(NC(=O)c3ccc(C#N)cc3)c2)nc1Nc1ccc(N2CCN(C)CC2)cc1 | 79.1 | 97.5 | 14 | 5.17 | 4.28 |
| NC(=O)c1sc(-c2cccc(NC(=O)c3ccc(F)cc3)c2)nc1Nc1ccc(C(=O)N2CCOCC2)cc1 | 82.5 | 91.5 | 35.4 | 0.733 | 13 |
| CN1CCN(c2ccc(Nc3nc(-c4cccc(NC(=O)c5ccccc5)c4)sc3C(N)=O)cc2)CC1 | 91.3 | 98.1 | 6.36 | 0.159 | 1.76 |
| CN1CCN(c2ccc(Nc3nc(-c4cccc(NC(=O)c5ccccc5F)c4)sc3C(=O)O)cc2)CC1 | 86.8 | 93.3 | 13.9 | 21.9 | 6.3 |
| CCOC(=O)c1sc(-c2cccc(NC(=O)c3ccc(N(C)C)cc3)c2)nc1Nc1ccc(N2CCOCC2)cc1 | 7.96 | 12.3 |  | 4.2 |  |
| CCOC(=O)c1sc(-c2cccc(NC(=O)c3ccc(C(C)(C)C)cc3)c2)nc1Nc1ccc(N2CCN(C)CC2)cc1 | 4.22 | 21.2 |  |  |  |
| CC(C)(C)c1ccc(C(=O)Nc2cccc(-c3nc(Nc4ccc(N5CCOCC5)cc4)c(C(=O)O)s3)c2)cc1 | 93.8 | 94.3 | 5.74 | 5.32 | 4.37 |
| CN1CCN(c2ccc(Nc3nc(-c4cccc(NC(=O)c5ccccc5)c4)sc3C(=O)O)cc2)CC1 | 11.9 | 26.3 |  |  |  |
| CCOC(=O)c1sc(-c2cccc(NC(=O)c3ccc(F)c(Cl)c3)c2)nc1Nc1ccc(N2CCN(C)CC2)cc1 | 20.7 | 72.5 |  |  | 29.2 |
| CCOC(=O)c1sc(-c2cccc(NC(=O)c3ccc(F)cc3)c2)nc1Nc1ccc(N2CCN(C)CC2)cc1 | 16.8 | 3.53 |  |  |  |
| CN1CCN(c2ccc(Nc3nc(-c4cccc(NC(=O)c5cccc(F)c5)c4)sc3C(N)=O)cc2)CC1 | 2.78 | 16.2 |  |  |  |
| CCOC(=O)c1sc(-c2cccc(NC(=O)[C@H]3CC[C@H](C)CC3)c2)nc1Nc1ccc(N2CCN(C)CC2)cc1 | 26.1 | 19.9 |  |  |  |
| CNC(=O)c1sc(-c2cccc(NC(=O)c3ccc(C(C)(C)C)cc3)c2)nc1Nc1ccc(N2CCOCC2)cc1 | 94 | 65.8 | 8.96 | 8.53 | 34.1 |
| CN1CCN(c2ccc(Nc3nc(-c4cccc(NC(=O)c5ccc(F)c(Cl)c5)c4)sc3C(=O)O)cc2)CC1 | 87.9 | 98.6 | 8.74 |  | 5.6 |
| CCOC(=O)c1sc(-c2cccc(NC(=O)c3ccc(F)cc3)c2)nc1Nc1ccc(N2CCOCC2)cc1 | 25.8 | 3.96 |  |  |  |
| CC(C)(C)c1ccc(C(=O)Nc2cccc(-c3nc(Nc4ccc(C(=O)N5CCOCC5)cc4)c(C(N)=O)s3)c2)cc1 | 33.4 | 85.2 |  | 0.333 | 28.4 |
| CCOC(=O)c1sc(-c2cccc(NC(=O)c3ccc(F)cc3)c2)nc1Nc1ccc(C(=O)N2CCOCC2)cc1 | 37.3 | 31.1 |  |  |  |
| O=C(Nc1cccc(-c2nc(Nc3ccc(N4CCOCC4)cc3)c(C(=O)O)s2)c1)c1ccc(C(F)(F)F)cc1 | 18.8 | 77.4 |  | 38.1 | 29.5 |
| CN1CCN(c2ccc(Nc3nc(-c4cccc(NC(=O)c5ccco5)c4)sc3C(N)=O)cc2)CC1 | 84.3 | 96.7 | 37.4 | 0.073 | 19.7 |
| CCOC(=O)c1sc(-c2cccc(NC(=O)c3ccccc3F)c2)nc1Nc1ccc(N2CCN(C)CC2)cc1 | 89.8 | 96.3 | 9.27 | 2.1 | 2 |

| SMILES | inhibition at 40 µM (Raji [1]) [%] | inhibition at 40 µM (Ramos [2]) [%] | IC50 (Raji [3]) [µM] | IC50 [4] [µM] | IC50 (Ramos [5]) [µM] |
| --- | --- | --- | --- | --- | --- |
| CCOC(=O)c1sc(-c2cccc(NC(=O)c3ccc(C(F)(F)F)cn3)c2)nc1Nc1ccc(N2CCN(C)CC2)cc1 | 20.8 | 19 |  |  |  |
| CCOC(=O)c1sc(-c2cccc(NC(=O)c3ccc(C(C)(C)C)cc3)c2)nc1Nc1ccc(C(=O)N2CCOCC2)cc1 | 13.2 | 82.6 |  |  | 25.2 |
| CCOC(=O)c1sc(-c2cccc(NC(=O)c3ccccc3)c2)nc1Nc1ccc(N2CCN(C)CC2)cc1 | 42 | 77.1 |  | 37.1 | 24.8 |
| CCOC(=O)c1sc(-c2cccc(NC(=O)c3ccco3)c2)nc1Nc1ccc(N2CCN(C)CC2)cc1 | 87.6 | 50.2 | 15.1 | 0.161 |  |
| CN1CCN(c2ccc(Nc3nc(-c4cccc(NC(=O)c5ccc(C(C)(C)C)cc5)c4)sc3C(N)=O)cc2)CC1 | 12.1 | 80.1 |  | 5.25 | 8.6 |
| NC(=O)c1sc(-c2cccc(NC(=O)c3ccc(C(F)(F)F)cc3)c2)nc1Nc1ccc(C(=O)N2CCOCC2)cc1 | 43.8 | 83.8 | 75.3 | 0.617 | 29.8 |
| CC(C)(C)c1ccc(C(=O)Nc2cccc(-c3nc(Nc4ccc(N5CCOCC5)cc4)c(C(N)=O)s3)c2)cc1 | 4.42 | 5.57 |  | 2.23 |  |
| CC(C)NC(=O)c1sc(-c2cccc(NC(=O)c3ccc(C(C)(C)C)cc3)c2)nc1Nc1ccc(N2CCOCC2)cc1 | 6.39 | 27.9 |  | 62.8 |  |
| CCOC(=O)c1sc(-c2cccc(NC(=O)c3cccc(F)c3)c2)nc1Nc1ccc(N2CCN(C)CC2)cc1 | 82.8 | 85.2 | 21.2 | 19.2 | 12.8 |
| CN(C)c1ccc(C(=O)Nc2cccc(-c3nc(Nc4ccc(N5CCOCC5)cc4)c(C(=O)O)s3)c2)cc1 | 24.4 | 74.4 |  | 21 | 24.5 |
| CCOC(=O)c1sc(-c2cccc(NC(=O)c3ccc(Cl)cc3)c2)nc1Nc1ccc(N2CCN(C)CC2)cc1 | 24.3 | 46.9 |  |  |  |
| NC(=O)c1sc(-c2cccc(NC(=O)c3ccc(F)cc3)c2)nc1Nc1ccc(N2CCOCC2)cc1 | 9.92 | 3.53 |  | 0.258 |  |
| CCOC(=O)c1sc(-c2cccc(NC(=O)c3ccc(C(C)(C)C)cc3)c2)nc1Nc1ccc(N2CCOCC2)cc1 | 6.21 | 14 |  |  |  |
| CN1CCN(c2ccc(Nc3nc(-c4cccc(NC(=O)c5ccc(C(F)(F)F)cn5)c4)sc3C(N)=O)cc2)CC1 | 84.6 | 96.6 | 24.5 | 0.637 | 19.8 |
| CN1CCN(c2ccc(Nc3nc(-c4cccc(NC(=O)[C@H]5CC[C@H](C)CC5)c4)sc3C(N)=O)cc2)CC1 | 22.4 | 55 |  | 0.105 |  |
| CCOC(=O)c1sc(-c2cccc(NC(=O)c3ccc(C(F)(F)F)cc3)c2)nc1Nc1ccc(N2CCOCC2)cc1 | 5.44 | 21.8 |  | 2.42 |  |
| CCOC(=O)c1sc(-c2cccc(NC(=O)c3ccc(C(F)(F)F)cc3)c2)nc1Nc1ccc(N2CCN(C)CC2)cc1 | 33 | 18.4 |  |  |  |
| CCOC(=O)c1sc(-c2cccc(NC(=O)c3ccc(C(F)(F)F)cc3)c2)nc1Nc1ccc(C(=O)N2CCOCC2)cc1 | 6.06 | 49.9 |  |  |  |
| NC(=O)c1sc(-c2cccc(NC(=O)c3ccc(C(F)(F)F)cc3)c2)nc1Nc1ccc(N2CCOCC2)cc1 | 7.48 | 25.2 |  | 6.75 |  |
